In ChEMBL document CHEMBL1145867, “Muraymycins, novel peptidoglycan biosynthesis inhibitors: synthesis and SAR of their analogues” (2003):
Values after ≈ are worked out from the molar mass of the structure shown. Active and inactive are the calls of the source. The calls are words filed in the database; no cut-off is given here.

What was measured:
Enterococcus sp. = assay: In vitro antimicrobial activity against Enterococci; assay type: functional
How it was run: (§1)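 Broth microdilution per NCCLS guidance. Serial dilutions of each agent in microtiter plates are inoculated with each organism to 10⁵ CFU/mL and incubated 18–22 h at 35 C in ambient air. MIC is the lowest concentration giving complete growth inhibition, judged by the unaided eye.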

Bacteria = assay: In vitro antimicrobial activity against gram-negative organisms (10); assay type: functional; how it was run: as §1
Staphylococcus sp. [1] = assay: In vitro antimicrobial activity against Staphylococci; assay type: functional, staphyl ococcus species; how it was run: as §1
Staphylococcus sp. [2] = assay: In vitro antimicrobial activity against CNS GC 4547; assay type: functional; how it was run: as §1
Escherichia coli [3] = assay: In vitro antimicrobial activity against Escherichia coli GC 4560; assay type: functional; how it was run: as §1
Enterococcus faecalis [4] = assay: In vitro antimicrobial activity against Enterococcus faecalis GC 842; assay type: functional; how it was run: as §1
Escherichia coli [5] = assay: In vitro antimicrobial activity against Escherichia coli GC 2214; assay type: functional; how it was run: as §1
Serratia marcescens = assay: In vitro antimicrobial activity against Serratia marcescens GC 4077; assay type: functional; how it was run: as §1
Staphylococcus aureus [6] = assay: In vitro antimicrobial activity against Staphylococcu aureus GC 1131; assay type: functional
How it was run: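 Broth dilution per NCCLS recommendations. Serial dilutions in microtiter plates inoculated to 10⁵ CFU/mL, then incubated 18–22 h at 35 C in ambient air. MIC taken as the lowest concentration giving complete growth inhibition by unaided eye.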

Pseudomonas aeruginosa [7] = assay: In vitro antimicrobial activity against Pseudomonas aeruginosa GC 2214; assay type: functional; how it was run: as §1
Escherichia coli [8] = assay: In vitro antimicrobial activity against Escherichia coli GC 4559; assay type: functional; how it was run: as §1
[9] = The inhibitory activity of compound against MraY or MurG at 100 ug/mL; Inhibit
[10] = The inhibitory activity of compound against MraY or MurG at 50 ug/mL; Inhibit
Klebsiella pneumoniae = assay: In vitro antimicrobial activity against Klebsiella pneumoniae GC 4534; assay type: functional; how it was run: as §1
[11] = The inhibitory activity of compound against MraY or MurG at 6.25 ug/mL; No Inhibition
Enterobacter cloacae = assay: In vitro antimicrobial activity against Enterobacter cloacae GC 3783; assay type: functional; how it was run: as §1
Candida albicans = assay: In vitro antimicrobial activity against Candida albicans GC 3066; assay type: functional; how it was run: as §1
[12] = The inhibitory activity of compound against MraY or MurG at 25 ug/mL; No Inhibition
Enterococcus faecalis [13] = assay: In vitro antimicrobial activity against Enterococcus faecalis GC 4555; assay type: functional; how it was run: as §1
Staphylococcus aureus [14] = assay: In vitro antimicrobial activity against Staphylococcu aureus GC 2216; assay type: functional; how it was run: as §1
Escherichia coli [15] = assay: In vitro antimicrobial activity against Escherichia coli GC 3226; assay type: functional; how it was run: as §1
Morganella morganii = assay: In vitro antimicrobial activity against Morganella morganii GC 4531; assay type: functional; how it was run: as §1
[16] = The inhibitory activity of compound against MraY or MurG at 12.5 ug/mL; No Inhibition
Staphylococcus sp. [17] = assay: In vitro antimicrobial activity against CNS GC 4538; assay type: functional; how it was run: as §1
Enterococcus faecalis [18] = assay: In vitro antimicrobial activity against Enterococcus faecalis GC 2242; assay type: functional; how it was run: as §1
Pseudomonas aeruginosa [19] = assay: In vitro antimicrobial activity against Pseudomonas aeruginosa GC 4532; assay type: functional; how it was run: as §1
Staphylococcus aureus [20] = assay: In vitro antimicrobial activity against Staphylococcu aureus GC 4536; assay type: functional; how it was run: as §1
[21] = The inhibitory activity of compound against MraY or MurG at 100 ug/mL; No Inhibition
[22] = The inhibitory activity of compound against MraY or MurG at 50 ug/mL; No Inhibition

Compound `COc1ccc(Cn2c(=O)ccn([C@@H]3OC([C@H](O)[C@H](NCCCNC(=O)[C@H](NC(=O)OCc4ccccc4)C(O)C(C)C)C(=O)OC(C)(C)C)[C@@H](O[Si](C)(C)C(C)(C)C)[C@H]3O[Si](C)(C)C(C)(C)C)c2=O)cc1` (stereo partly drawn) has an MIC (Enterococcus sp.) of 128 µg/mL (≈ 123 µM), an MIC (Bacteria) greater than 128 µg/mL and an MIC (Staphylococcus sp. [1]) greater than 128 µg/mL.

Work on `COc1ccc(Cn2c(=O)ccn([C@@H]3OC([C@H](O)[C@H](NCCCNC(=O)[C@H](N)CCCCNC(=O)OCc4ccccc4)C(=O)OC(C)(C)C)[C@@H](O[Si](C)(C)C(C)(C)C)[C@H]3O[Si](C)(C)C(C)(C)C)c2=O)cc1` (stereo partly drawn) yielded an MIC (Staphylococcus sp. [2]) of 16 µg/mL (≈ 15.4 µM), an MIC (Escherichia coli [3]) of 8 µg/mL (≈ 7.68 µM) and an MIC (Enterococcus faecalis [4]) of 8 µg/mL (≈ 7.68 µM). It also gave an MIC (Escherichia coli [5]) of 128 µg/mL (≈ 123 µM), an MIC (Serratia marcescens) of 128 µg/mL (≈ 123 µM) and an MIC (Staphylococcus aureus [6]) of 4 µg/mL (≈ 3.84 µM). The MIC (Pseudomonas aeruginosa [7]) was greater than 128 µg/mL, the MIC (Escherichia coli [8]) was greater than 128 µg/mL and the Inhibitory activity [9] was “Inhibit”. The Inhibitory activity [10] was “Inhibit”, the MIC (Klebsiella pneumoniae) was greater than 128 µg/mL and the MIC (Enterococcus sp.) was 8 µg/mL (≈ 7.68 µM). For the same compound, the Inhibitory activity [11] was “inactive”, the MIC (Enterobacter cloacae) was greater than 128 µg/mL and the MIC (Candida albicans) was greater than 128 µg/mL. For the same compound, the Inhibitory activity [12] was “inactive”, the MIC (Enterococcus faecalis [13]) was 8 µg/mL (≈ 7.68 µM) and the MIC (Staphylococcus aureus [14]) was 8 µg/mL (≈ 7.68 µM). For the same compound, the MIC (Bacteria) was 128 µg/mL (≈ 123 µM), the MIC (Escherichia coli [15]) was 128 µg/mL (≈ 123 µM) and the MIC (Morganella morganii) was 128 µg/mL (≈ 123 µM). The Inhibitory activity [16] was “inactive”, the MIC (Staphylococcus sp. [17]) was 8 µg/mL (≈ 7.68 µM) and the MIC (Staphylococcus sp. [17]; Staphylococcus sp., read-out: MIC) was 8 µg/mL (≈ 7.68 µM). It also gave an MIC (Enterococcus faecalis [18]) of 8 µg/mL (≈ 7.68 µM), an MIC (Pseudomonas aeruginosa [19]) greater than 128 µg/mL and an MIC (Staphylococcus aureus [20]) of 8 µg/mL (≈ 7.68 µM). The MIC (Staphylococcus sp. [1]) was 4 µg/mL (≈ 3.84 µM).

Compound `COc1ccc(Cn2c(=O)ccn([C@@H]3OC([C@H](O)[C@H](NCCCNC(=O)[C@H](N)CC(C)C)C(=O)OC(C)(C)C)[C@@H](O)[C@H]3O)c2=O)cc1` (stereo partly drawn) has an MIC (Enterococcus sp.) greater than 128 µg/mL, an MIC (Bacteria) greater than 128 µg/mL and an MIC (Staphylococcus sp. [1]) greater than 128 µg/mL.

With `COc1ccc(Cn2c(=O)ccn([C@@H]3OC([C@H](O)[C@H](NCCCNC(=O)[C@@H](CC(C)C)NC(=O)[C@H](CCCN=C(N)N)NC(=O)N[C@H](C(=O)O)C(C)C)C(=O)O)[C@@H](O)[C@H]3O)c2=O)cc1` (stereo partly drawn) the Inhibitory activity [21] was “inactive”, the MIC (Enterococcus sp.) was greater than 128 µg/mL and the Inhibitory activity [11] was “inactive”. For the same compound, the Inhibitory activity [12] was “inactive”, the MIC (Bacteria) was greater than 128 µg/mL and the Inhibitory activity [16] was “inactive”. For the same compound, the Inhibitory activity [22] was “inactive” and the MIC (Staphylococcus sp. [1]) was greater than 128 µg/mL.

With `COc1ccc(Cn2c(=O)ccn([C@@H]3OC([C@H](O)[C@H](NCCCNC(=O)[C@H](NC(=O)[C@H](CCC/N=C(\N)N[N+](=O)[O-])NC(=O)N[C@H](C(=O)OCc4ccccc4)C(C)C)C(C)O)C(=O)OC(C)(C)C)[C@@H](O[Si](C)(C)C(C)(C)C)[C@H]3O[Si](C)(C)C(C)(C)C)c2=O)cc1` (stereo partly drawn) the MIC (Enterococcus sp.) was 64 µg/mL (≈ 48.7 µM), the MIC (Bacteria) was 64 µg/mL (≈ 48.7 µM) and the MIC (Staphylococcus sp. [1]) was 128 µg/mL (≈ 97.4 µM).

Work on `COc1ccc(Cn2c(=O)ccn([C@@H]3OC([C@H](O)[C@H](NCCCNC(=O)[C@@H](CC(C)C)NC(=O)[C@H](CCC/N=C(\N)N[N+](=O)[O-])NC(=O)N[C@H](C(=O)OCc4ccccc4)C(C)C)C(=O)OC(C)(C)C)[C@@H](O[Si](C)(C)C(C)(C)C)[C@H]3O[Si](C)(C)C(C)(C)C)c2=O)cc1` (stereo partly drawn) yielded an MIC (Enterococcus sp.) greater than 128 µg/mL, an MIC (Bacteria) greater than 128 µg/mL and an MIC (Staphylococcus sp. [1]) greater than 128 µg/mL.

`COc1ccc(Cn2c(=O)ccn([C@@H]3OC([C@H](O)[C@H](NCCCNC(=O)[C@@H](CCC(=O)OC(C)(C)C)NC(=O)OCc4ccccc4)C(=O)OC(C)(C)C)[C@@H](O[Si](C)(C)C(C)(C)C)[C@H]3O[Si](C)(C)C(C)(C)C)c2=O)cc1` (stereo partly drawn) showed an MIC (Enterococcus sp.) greater than 128 µg/mL, an MIC (Bacteria) greater than 128 µg/mL and an MIC (Staphylococcus sp. [1]) of 128 µg/mL (≈ 117 µM).

Work on `CC(C)C(O)[C@@H](NC(=O)OCc1ccccc1)C(=O)NCCCN[C@H](C(=O)OC(C)(C)C)[C@@H](O)C1O[C@@H](n2ccc(=O)[nH]c2=O)[C@H](O[Si](C)(C)C(C)(C)C)[C@@H]1O[Si](C)(C)C(C)(C)C` (stereo partly drawn) yielded an MIC (Enterococcus sp.) of 64 µg/mL (≈ 69.4 µM), an MIC (Bacteria) greater than 128 µg/mL and an MIC (Staphylococcus sp. [1]) greater than 128 µg/mL.

`COc1ccc(Cn2c(=O)ccn([C@@H]3OC([C@H](O)[C@H](NCCCNC(=O)[C@@H](CCCCNC(=O)OCc4ccccc4)NC(=O)OCc4ccccc4)C(=O)OC(C)(C)C)[C@@H](O[Si](C)(C)C(C)(C)C)[C@H]3O[Si](C)(C)C(C)(C)C)c2=O)cc1` (stereo partly drawn) showed an MIC (Enterococcus sp.) greater than 128 µg/mL, an MIC (Bacteria) greater than 128 µg/mL and an MIC (Staphylococcus sp. [1]) greater than 128 µg/mL.

For `COc1ccc(Cn2c(=O)ccn([C@@H]3OC([C@H](O)[C@H](NCCCNC(=O)[C@@H](CC(C)C)NC(=O)OCc4ccccc4)C(=O)O)[C@@H](O)[C@H]3O)c2=O)cc1` (stereo partly drawn), the MIC (Enterococcus sp.) was 128 µg/mL (≈ 173 µM), the MIC (Bacteria) was greater than 128 µg/mL and the MIC (Staphylococcus sp. [1]) was greater than 128 µg/mL.

In the case of `COc1ccc(Cn2c(=O)ccn([C@@H]3OC([C@H](O)[C@H](NCCCNC(=O)[C@@H](CC(C)C)NC(=O)OCc4ccccc4)C(=O)OC(C)(C)C)[C@@H](O)[C@H]3O)c2=O)cc1` (stereo partly drawn), the MIC (Enterococcus sp.) is reported as greater than 128 µg/mL, the MIC (Bacteria) is reported as greater than 128 µg/mL and the MIC (Staphylococcus sp. [1]) is reported as greater than 128 µg/mL.
